The source made the active and inactive calls. No cut-off for these calls is given here.
Columns and labels:
Mus musculus [1] = assay: Inhibition of (+/-)DOI-induced head twitch response in ip dosed Albino Swiss mouse administered 60 mins before (+/-)DOI injection measured for 20 mins; assay type: functional, organism-based
In short: (§1)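 Male Albino Swiss mice; compounds suspended in 0.5% methylcellulose, injected i.p. 60 min before (±)DOI 2.5 mg/kg i.p.; head twitches counted over 20 min. Mean ± SEM, percent reduction versus DOI-treated group; one-way ANOVA with Bonferroni post hoc test.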

Mus musculus [2] = assay: Neurotoxicity in Albino Swiss mouse assessed as induction of myorelaxation at 0.0125 to 0.1 ED50, ip after 60 mins by chimney test; assay type: toxicity, organism-based; conditions: in vivo, 1 h
Mus musculus [3] = assay: Increase in body temperature in Albino Swiss mouse at 0.1 ED50, ip administered 60 mins before test measured 30 to 180 mins post dose; assay type: functional, organism-based
In short: (§2)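 Normothermic male Albino Swiss mice; rectal temperature by thermistor thermometer. Baseline taken as mean of readings at 60 and 30 min before dosing; i.p. dose (0.1 ED50, 0.5% methylcellulose vehicle) then readings at 30, 60, 90, 120 min (to 180 min for some). Change = final minus initial; Bonferroni post hoc test.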

Mus musculus [4] = assay: Inhibition of (+/-)DOI-induced head twitch response in Albino Swiss mouse at 28.6 mg/kg, ip administered 60 mins before (+/-)DOI injection measured for 20 mins relative to untreated control; assay type: functional; in short: as §1
Mus musculus [5] = assay: Neurotoxicity in Albino Swiss mouse assessed as induction of myorelaxation at 0.0125 to 0.1 ED50, ip after 60 mins by rotarod test; assay type: toxicity, organism-based; conditions: in vivo, 1 h
Mus musculus [6] = assay: Anticonvulsant activity in Albino Swiss mouse assessed as protection against pentetrazol-induced clonic seizure at 0.1 ED50, ip administered 60 mins prior to test relative to untreated control; assay type: functional
In short: (§3)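 Male Albino Swiss mice (18-30 g); compound given i.p. as suspension in 0.5% methylcellulose 60 min before test; pentylenetetrazole 110 mg/kg s.c. Scored as number of mice with clonic seizures, tonic convulsions and deaths per animals tested; Fisher's exact test vs solvent control.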

Mus musculus [7] = assay: Inhibition of amphetamine-induced hyperlocomotion in Albino Swiss mouse at 0.1 ED50, ip administered 60 mins prior to test measured for 30 mins by photoresistor actometer analysis; assay type: functional
In short: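 Single male Albino Swiss mice; compound i.p. 60 min and amphetamine 5 mg/kg s.c. 30 min before test. Photoresistor actometers (circular cage, two light beams) counted beam crossings over 30 min; mean ± SEM, Dunnett's test vs control.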

[8] = target: 5-hydroxytryptamine receptor 2A (Rattus norvegicus, UniProt P14842); assay: Displacement of [3H]ketanserin from 5HT2A receptor in Sprague-Dawley rat brain cortex incubated for 15 mins
Chain of 5-hydroxytryptamine receptor 2A (P14842 whole entry): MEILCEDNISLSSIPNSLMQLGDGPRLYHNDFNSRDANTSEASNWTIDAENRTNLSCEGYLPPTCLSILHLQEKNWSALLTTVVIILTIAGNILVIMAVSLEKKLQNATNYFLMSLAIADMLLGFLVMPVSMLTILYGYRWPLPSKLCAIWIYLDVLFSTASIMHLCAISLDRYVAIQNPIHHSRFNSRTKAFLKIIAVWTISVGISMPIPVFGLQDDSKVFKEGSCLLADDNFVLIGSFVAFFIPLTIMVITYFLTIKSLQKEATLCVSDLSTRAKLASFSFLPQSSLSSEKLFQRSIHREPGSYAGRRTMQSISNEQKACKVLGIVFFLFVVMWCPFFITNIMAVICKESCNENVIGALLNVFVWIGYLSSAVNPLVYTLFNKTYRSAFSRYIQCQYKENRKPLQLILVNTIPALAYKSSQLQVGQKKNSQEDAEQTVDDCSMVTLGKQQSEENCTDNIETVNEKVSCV
In short: (§4)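 Rat frontal cortex homogenized in 50 mM Tris-HCl, 0.5 mM EDTA, 10 mM MgCl2, pH 7.4, washed, resuspended with 0.1% ascorbate and pargyline. Triplicates: 5-HT2A used 0.4 nM [3H]ketanserin, cinanserin for nonspecific binding; 5-HT2C used 1 nM [3H]mesulergine, mianserin nonspecific, 100 nM spiperone added. 15 min at 37 C, glass-fiber filtration.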

Mus musculus [9] = assay: Neurotoxicity in Albino Swiss mouse assessed as impairment in motor coordination at 0.0125 to 0.1 ED50, ip after 60 mins by rotarod test; assay type: toxicity, organism-based; conditions: in vivo, 1 h
Mus musculus [10] = assay: Neurotoxicity in Albino Swiss mouse assessed as impairment in motor coordination at 0.0125 to 0.1 ED50, ip after 60 mins by chimney test; assay type: toxicity, organism-based; conditions: in vivo, 1 h
Mus musculus [11] = assay: Toxicity in ip dosed Albino Swiss mouse assessed as loss of righting reflex administered 60 mins before test measured up to 48 hrs; assay type: organism-based; conditions: in vivo
In short: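 Acute toxicity in male Albino Swiss mice by Litchfield-Wilcoxon method: ED50 for loss of righting reflex after i.p. dosing, observed at 15, 30, 60, 180 min and 24, 48 h.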

[12] = target: T1, 5-hydroxytryptamine receptor 2C (Rattus norvegicus, UniProt P08909); assay: Displacement of [3H]mesulergine from 5HT2C receptor in Sprague-Dawley rat brain cortex incubated for 15 mins; in short: as §4
T1 sequence (P08909 whole entry): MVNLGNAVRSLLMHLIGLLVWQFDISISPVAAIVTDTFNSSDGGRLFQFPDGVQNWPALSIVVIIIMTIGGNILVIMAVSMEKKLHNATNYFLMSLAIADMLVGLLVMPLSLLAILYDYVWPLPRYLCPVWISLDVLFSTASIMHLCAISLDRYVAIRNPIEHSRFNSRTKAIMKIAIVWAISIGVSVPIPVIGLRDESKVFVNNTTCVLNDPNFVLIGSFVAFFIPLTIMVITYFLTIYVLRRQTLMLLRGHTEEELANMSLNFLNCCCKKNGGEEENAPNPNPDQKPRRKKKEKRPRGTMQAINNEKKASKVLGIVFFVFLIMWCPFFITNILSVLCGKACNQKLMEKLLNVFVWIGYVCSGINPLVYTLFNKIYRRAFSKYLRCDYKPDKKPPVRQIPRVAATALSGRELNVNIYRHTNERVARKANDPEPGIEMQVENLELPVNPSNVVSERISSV

Mus musculus [13] = assay: Toxicity in Albino Swiss mouse assessed as inhibition of spontaneous locomotor activity at 0.1 ED50, ip administered 60 mins before test measured for 30 mins by photoresistor actometer analysis; assay type: organism-based; conditions: in vivo, 0.5 h
In short: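 Spontaneous locomotion of single male Albino Swiss mice recorded in two-beam photoresistor actometers as beam crossings for 30 min, beginning 60 min after i.p. compound (suspension in 0.5% methylcellulose).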

Mus musculus [14] = assay: Inhibition of 5-HTP-induced head twitch response in Albino Swiss mouse at 0.1 ED50, ip administered 60 mins before 5-HTP injection relative to untreated control; assay type: functional
In short: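 Male Albino Swiss mice given compound i.p. (0.1 ED50, 0.5% methylcellulose) 60 min before the test; L-5-HTP 230 mg/kg i.p. injected immediately before. Head twitches counted; mean ± SEM, Dunnett's test vs control.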

Mus musculus [15] = assay: Effect on body temperature in Albino Swiss mouse at 0.1 ED50, ip administered 60 mins before test measured 30 to 180 mins post dose; assay type: functional, organism-based; in short: as §2
Mus musculus [16] = assay: Antinociceptive activity in Albino Swiss mouse assessed as inhibition of acetic acid-induced writhing response at 0.05 ED50, ip administered 60 mins prior to test measured for 10 mins in presence of opioid receptor antagonist naloxone; assay type: functional, organism-based
Mus musculus [17] = assay: Inhibition of (+/-)DOI-induced head twitch response in Albino Swiss mouse at 36.55 mg/kg, ip administered 60 mins before (+/-)DOI injection measured for 20 mins relative to untreated control; assay type: functional; in short: as §1
Mus musculus [18] = assay: Antinociceptive activity in Albino Swiss mouse assessed as inhibition of acetic acid-induced writhing response at 0.1 ED50, ip administered 60 mins prior to test measured for 10 mins; assay type: functional, organism-based
In short: (§5)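 Male Albino Swiss mice, i.p. dosing in 0.5% methylcellulose 60 min beforehand; 0.6% acetic acid injected i.p., writhing episodes counted for 10 min beginning 5 min after acid. Mean ± SEM; one-way ANOVA with Dunnett's test vs control.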

Mus musculus [19] = assay: Protection against pentetrazol-induced mortality in Albino Swiss mouse at 0.1 ED50, ip administered 60 mins prior to test relative to untreated control; assay type: functional
In short: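 Male Albino Swiss mice (18–30 g). Compound given i.p. as suspension in 0.5% methylcellulose (10 mL/kg), 60 min before test; controls got vehicle. Dose expressed as fraction of ED50 (loss of righting reflex within 48 h). Convulsions induced by pentylenetetrazole 110 mg/kg s.c.; dead animals counted per group (n=10; control n=16). Significance vs control by Fisher's exact test.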

Mus musculus [20] = assay: Inhibition of (+/-)DOI-induced head twitch response in Albino Swiss mouse at 73.1 mg/kg, ip administered 60 mins before (+/-)DOI injection measured for 20 mins relative to untreated control; assay type: functional; in short: as §1
Mus musculus [21] = assay: Anticonvulsant activity in Albino Swiss mouse assessed as protection against pentetrazol-induced tonic seizure at 0.1 ED50, ip administered 60 mins prior to test relative to untreated control; assay type: functional; in short: as §3
Mus musculus [22] = assay: Antinociceptive activity in Albino Swiss mouse assessed as inhibition of acetic acid-induced writhing response at 0.025 to 0.05 ED50, ip administered 60 mins prior to test measured for 10 mins; assay type: functional, organism-based; in short: as §5
Mus musculus [23] = assay: Decrease in body temperature in Albino Swiss mouse at 0.1 ED50, ip administered 60 mins before test measured 30 to 120 mins post dose; assay type: functional, organism-based; in short: as §2
Mus musculus [24] = assay: Inhibition of (+/-)DOI-induced head twitch response in Albino Swiss mouse at 5 mg/kg, ip administered 60 mins before (+/-)DOI injection measured for 20 mins relative to untreated control; assay type: functional; in short: as §1
Mus musculus [25] = assay: Inhibition of 5-HTP-induced head twitch response in ddY mouse at >=1 mg/kg, po administered 1 hr before 5-HTP injection measured after 30 mins relative to untreated control; assay type: functional

Structure (SMILES)	inhibition (Mus musculus [1])	Activity (Mus musculus [2])	Activity (Mus musculus [5])	Activity (Mus musculus [6])	Ki [8] [nM]	Activity (Mus musculus [9])	Activity (Mus musculus [10])	ED50 (Mus musculus [11]) [mg/kg]	Ki [12] [µM]	Activity (Mus musculus [13])	inhibition (Mus musculus [16])	inhibition (Mus musculus [18])	inhibition (Mus musculus [7])	inhibition (Mus musculus [22])	inhibition (INH) (Mus musculus [14]) [%]	further results
Fc1ccc(NC(=S)Nc2cccc(C(F)(F)F)c2)cc1Cl	Dose-dependent effect	Non-toxic	Non-toxic	inactive	0.043	Non-toxic	Non-toxic	286.2	> 10	Non-toxic						Activity (Mus musculus [3]): Active; inhibition in vivo at 28.6 mg/kg (Mus musculus [4]): 51.6%; inhibition (INH) (Mus musculus [7]): 47.3%; inhibition (Mus musculus [14]): inactive
FC(F)(F)c1cccc(NC(S)=NCc2ccccc2)c1	Dose-dependent effect	Non-toxic	Non-toxic	40%	0.6	Non-toxic	Non-toxic	731.3	> 10	Non-toxic	Active	Active	Active	Active	73.3	Activity (Mus musculus [15]): inactive; inhibition in vivo at 36.55 mg/kg (Mus musculus [17]): 69.4%; Activity (Mus musculus [19]): Active; inhibition in vivo at 73.1 mg/kg (Mus musculus [20]): 72.2%; Activity (Mus musculus [21]): 46.66%
CC(NC(=S)Nc1ccc(Cl)c([N+](=O)[O-])c1)c1ccccc1 (stereo unspecified)		Non-toxic	Non-toxic	inactive	> 10000	Non-toxic	Non-toxic	1031.3	> 10	Non-toxic	Active	Active	inactive	Active	89	Activity (Mus musculus [23]): Active
O=C(c1ccc(F)cc1)C1CCN(CCn2c(=O)[nH]c3ccccc3c2=O)CC1 [KETANSERIN]																inhibition in vivo at 5 mg/kg (Mus musculus [24]): 100%; inhibition (INH) (Mus musculus [25]): >80%

— ChEMBL document CHEMBL3797076, “5-HT2 receptor affinity, docking studies and pharmacological evaluation of a series of 1,3-disubstituted thiourea derivatives” (Eur J Med Chem, 2016)
